hIAP activ: human IAP activators, primary screen, biochemical, luminescence, uHTS | activation factor at 10 µM | purified human IAP, CDP-Star luminescence, 30 min; stronger effect = higher value; 1 = vehicle-only enzyme, 0 = enzyme-free background | 330,000 tested, 0.16% active | Intestinal-type alkaline phosphatase (Homo sapiens), P09923;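 active means activation factor of the enzyme at least 2-fold when tested at 20 µM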
Target sequence (P09923 whole entry, looked up): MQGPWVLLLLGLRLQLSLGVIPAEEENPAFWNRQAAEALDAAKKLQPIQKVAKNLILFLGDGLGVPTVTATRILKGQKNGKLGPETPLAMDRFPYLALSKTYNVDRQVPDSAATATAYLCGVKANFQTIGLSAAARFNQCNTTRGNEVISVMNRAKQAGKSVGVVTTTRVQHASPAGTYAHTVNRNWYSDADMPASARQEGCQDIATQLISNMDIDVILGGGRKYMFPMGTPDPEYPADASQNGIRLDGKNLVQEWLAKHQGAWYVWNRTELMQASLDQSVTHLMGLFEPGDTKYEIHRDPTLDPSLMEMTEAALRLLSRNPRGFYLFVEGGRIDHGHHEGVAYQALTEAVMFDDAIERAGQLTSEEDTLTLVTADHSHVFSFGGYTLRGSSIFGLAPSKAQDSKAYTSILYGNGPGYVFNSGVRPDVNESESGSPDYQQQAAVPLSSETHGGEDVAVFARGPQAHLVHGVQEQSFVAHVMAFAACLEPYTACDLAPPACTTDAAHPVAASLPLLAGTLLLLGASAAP
bIAP inhibitor: bovine intestinal alkaline phosphatase inhibitors, primary screen, selectivity assay for TNAP inhibitor project, biochemical, bovine IAP, CDP-star luminescence | purified bovine IAP, 30 min | inhibition, % at 20 µM | 190,000 tested, under 10 active | alkaline phosphatase, intestinal [Bos taurus] | AID 1019, 2008;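 active means over 50% inhibition of intestinal alkaline phosphatase at 20 µM in the single-dose screen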
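Assay system: bovine IAP enzyme; medium: DEA buffer 100 mM, pH 9.8, with MgCl2 1.0 mM, ZnCl2 0.02 mM; doses: 20 µM single dose; incubation: enzyme reaction for 30 min at room temperature; detection: CDP-star luminescence signal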
mIAP block: inhibitors of mouse IAP, primary screen, biochemical, luminescence, uHTS. inhibition, % at 10 µM. purified mouse IAP, CDP-Star luminescence, 30 min. AID 2806, 2010. 330,000 tested, 0.2% active;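 active means inhibition of at least 40% at 10 µM in the primary screen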;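 further: plate controls were DMSO with enzyme for no effect and no enzyme wells for full effect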
bIAP activator: bovine intestinal alkaline phosphatase activators, primary screen, biochemical, bovine IAP, CDP-star luminescence; alkaline phosphatase, intestinal [Bos taurus]; purified bovine IAP, 30 min; stronger effect = higher value; fold of DMSO-control signal, blank-subtracted; activation factor at 20 µM; 200,000 tested, 0.17% active;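 active means activation factor of 2 or more at 20 µM, a signal rise over negative controls twice the positive control's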
mIAP activ: activators of mouse IAP, primary screen, biochemical, luminescence, uHTS; intestinal alkaline phosphatase [Mus musculus]; activation factor at 10 µM; muIAP, CDP-Star luminescence, 30 min; stronger effect = higher value; 1 = vehicle-only enzyme signal, 0 = enzyme-free wells; 330,000 tested, 0.24% active; AID 2805, 2010;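 active means activation factor of at least 2 at 20 µM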
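Assay system: mouse IAP enzyme; reagent: chemiluminescent substrate CDP-Star; dosing: test compounds delivered from DMSO solution; schedule: 30 min at room temperature; measured by: luminescence from enzymatic CDP-Star hydrolysis; controls: DMSO-only wells and no-enzyme negative control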
hIAP inh: human IAP inhibitors, primary screen, biochemical, luminescence, uHTS. Intestinal-type alkaline phosphatase (Homo sapiens), P09923. purified IAP, CDP-Star luminescence, 30 min. inhibition, % at 10 µM. 330,000 tested, 0.12% active;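 active means inhibition reaching a set limit with compound at 10 µM in the primary screen, cut at about 35% in these data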;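 further: plate controls were DMSO wells with enzyme for no effect and no-enzyme buffer wells for full effect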
Starred values were filed as active, the others as inactive. Hits are enriched below; roughly 0.79% of the tested compounds scored in any of these assays.

How did O=C(Nc1ccc(S(=O)(=O)N2CCCCC2)cc1)c1ccccc1Cl do in these assays?
hIAP activ: 0.86; bIAP inhibitor: 19; mIAP block: -1; bIAP activator: 0.8; mIAP activ: 1; hIAP inh: 14

What do the screens show for `CCOC(=O)N1CCC(NC(=O)c2ccc3c(c2)N(Cc2ccc(C)cc2)CCS3)CC1`?
hIAP activ: 1; bIAP inhibitor: -4; mIAP block: -23; bIAP activator: 1; mIAP activ: 1.2; hIAP inh: 0

How did O=c1[nH]c2cc(Cl)c([N+](=O)[O-])nc2[nH]1 do in these assays?
hIAP activ: 0.87; bIAP inhibitor: 38; mIAP block: 54*; bIAP activator: 0.6; mIAP activ: 0.47; hIAP inh: 13

How did COc1ccc(C(C)NC(=S)NCc2ccc(F)cc2)cc1 (stereo unspecified) do in these assays?
hIAP activ: 0.95; mIAP block: -33; mIAP activ: 1.3; hIAP inh: 5

What do the screens show for `O=C(CCC1CCCCC1)Nc1nccs1`?
hIAP activ: 1.1; bIAP inhibitor: 16; mIAP block: 4; bIAP activator: 0.8; mIAP activ: 0.96; hIAP inh: -9

How did O=C(Nc1ccc(F)cc1)Nc1cccc(Br)c1 do in these assays?
hIAP activ: 1; mIAP block: -199; mIAP activ: 3*; hIAP inh: -1

What do the screens show for `Cc1ccc(S(=O)(=O)N(CC(=O)N(C(C)C)C(C)C)C(=O)N2CCN(C)CC2)cc1`?
hIAP activ: 1.1; mIAP block: -9; mIAP activ: 1.1; hIAP inh: -10

How did FC(F)Oc1ccc(NC(=S)NCc2ccccc2)cc1 do in these assays?
hIAP activ: 1.1; bIAP inhibitor: 13; mIAP block: -65; bIAP activator: 0.9; mIAP activ: 1.7; hIAP inh: -8

How did O=C(Nc1cc(Cl)cc(Cl)c1)N1CCCC1 do in these assays?
hIAP activ: 0.97; mIAP block: -112; mIAP activ: 2.1*; hIAP inh: 3

Results for COCCN(CC(=O)NCC1CCCO1)C(=O)CCC(=O)Nc1ccccn1 (stereo unspecified) ?
hIAP activ: 0.84; bIAP inhibitor: -12; mIAP block: 6; bIAP activator: 1.1; mIAP activ: 0.94; hIAP inh: 16

What do the screens show for `COc1ccccc1CNc1ncc(-c2ccccc2)n1C`?
hIAP activ: 1.3; mIAP block: 2; mIAP activ: 0.97; hIAP inh: -31

What do the screens show for `COc1ccc(S(=O)(=O)N(C)C[C@H]2Oc3ccc(NC(=O)Nc4ccc5c(c4)OCO5)cc3C(=O)N([C@H](C)CO)C[C@@H]2C)cc1`?
hIAP activ: 1; mIAP block: -129; mIAP activ: 2.3*; hIAP inh: -4

What do the screens show for `COc1cc(C2c3c(-c4cc(Cl)c(C)cc4O)n[nH]c3C(=O)N2Cc2cccnc2)ccc1O` (stereo unspecified)?
hIAP activ: 1.8; bIAP inhibitor: -4; mIAP block: 6; bIAP activator: 1; mIAP activ: 0.94; hIAP inh: -82

How did FC(F)(F)c1cccc(NC(=S)NC2CCCC2)c1 do in these assays?
hIAP activ: 1.1; bIAP inhibitor: 1; mIAP block: -161; bIAP activator: 1; mIAP activ: 2.6*; hIAP inh: -7

What do the screens show for `Cc1cccc(NC(=S)NC2CC3CCCC(C2)N3Cc2cccs2)c1C` (stereo unspecified)?
hIAP activ: 1.2; bIAP inhibitor: -28; mIAP block: -131; bIAP activator: 1.3; mIAP activ: 2.3*; hIAP inh: -22

What do the screens show for `S=C(Nc1ccc(Oc2ccccc2)cc1)NC1CCCCC1`?
hIAP activ: 0.96; bIAP inhibitor: 6; mIAP block: -250; bIAP activator: 0.9; mIAP activ: 3.5*; hIAP inh: 4

Results for COc1ccc(CNC(=S)NC(C)CCc2ccccc2)cc1 (stereo unspecified) ?
hIAP activ: 1; bIAP inhibitor: 20; mIAP block: -140; bIAP activator: 0.8; mIAP activ: 2.4*; hIAP inh: -1

Results for CCC(=O)Nc1cccc(C2=NN(c3ccccc3)C(c3ccc(OC)cc3)C2)c1 (stereo unspecified) ?
hIAP activ: 1.4; mIAP block: -173; mIAP activ: 2.7*; hIAP inh: -39

What do the screens show for `Cn1cc(NC(=O)Nc2ccc(C(F)(F)F)cc2)c(C(F)(F)F)n1`?
hIAP activ: 1.2; mIAP block: -190; mIAP activ: 2.9*; hIAP inh: -15

What do the screens show for `O=C(Nc1ccc(Cl)cc1)NC1(C(=O)NCCCN2CCOCC2)CCCCC1`?
hIAP activ: 0.99; bIAP inhibitor: -176; mIAP block: -8; bIAP activator: 2.8*; mIAP activ: 1.1; hIAP inh: 0

How did S=C(NCC1CCCCC1)Nc1ccc(Oc2ccccc2)cc1 do in these assays?
hIAP activ: 0.95; bIAP inhibitor: -18; mIAP block: -226; bIAP activator: 1.2; mIAP activ: 3.3*; hIAP inh: 5

Results for CCCCCCCCCCCCCCCCn1cc[n+](CC(C)=O)c1 ?
bIAP inhibitor: -417; bIAP activator: 5.2*

Results for Cc1ccc(OS(=O)(=O)c2c(C)nn(C)c2Cl)c(C)c1 ?
hIAP activ: 1; mIAP block: 6; mIAP activ: 0.94; hIAP inh: 0

What do the screens show for `COc1ccccc1NS(=O)(=O)c1cc(NC(=O)Nc2ccc(Cl)cc2Cl)ccc1N1CCCCC1`?
hIAP activ: 1.1; bIAP inhibitor: 5; mIAP block: -244; bIAP activator: 0.9; mIAP activ: 3.4*; hIAP inh: -11

Results for O=C(/C=C/Nc1ccc(F)c(Cl)c1)c1ccccc1 ?
hIAP activ: 1.1; mIAP block: 6; mIAP activ: 0.94; hIAP inh: -8

Results for COc1ccc(N=c2scc(-c3ccc(S(=O)(=O)N4CCOCC4)cc3)n2CCCO)cc1 ?
bIAP inhibitor: 7; bIAP activator: 0.9

How did CC(CNC(=S)Nc1cc(F)cc(F)c1)CSc1ccc(Cl)cc1 (stereo unspecified) do in these assays?
hIAP activ: 1.2; bIAP inhibitor: 26; mIAP block: -219; bIAP activator: 0.7; mIAP activ: 3.2*; hIAP inh: -22
